The subject of one assay is Ferriprotoporphyrin IX. Briefly: Binding affinity to ferriprotoporphyrin 9 at pH 7.5 by UV-vis spectrophotometric analysis in presence of 40% DMSO. In outline:
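Association constant (log K) with Fe(III)PPIX measured by spectrophotometric titration in 40% aqueous (v/v) DMSO, pH 7.5, using a previously described method without modification.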

Assay [1] in a line: Inhibition of beta-hematin formation after 60 mins by colorimetric assay relative to Fe(3)PP9. It is filed as functional. A digest of the protocol:
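4.5 M acetate drives β-hematin formation. Leftover Fe(III)PPIX is then reacted with 5% aqueous pyridine to give a low-spin bis-pyridyl complex, read colorimetrically. Prior method used unmodified; result reported as BHIA₅₀ (50% inhibitory activity).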

A further assay concerns Plasmodium falciparum. Briefly: Antimalarial activity against chloroquine-sensitive Plasmodium falciparum NF54 by [3H]hypoxanthine incorporation assay. Type of assay: functional, organism-based. A digest of the protocol:
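Chloroquine-sensitive NF54 P. falciparum parasites grown in vitro; growth measured by [³H]-hypoxanthine incorporation, essentially as in earlier work; IC50 in nM.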

The values below come from ChEMBL document CHEMBL2390834, “Structure-activity relationships for ferriprotoporphyrin IX association and β-hematin inhibition by 4-aminoquinolines using experimental and ab initio methods” (Bioorg Med Chem, 2013).

Usually IC50 stands for the point on the concentration scale where inhibition reaches its midpoint. Higher therefore signals weaker potency in that assay. `NCCNc1ccnc2cc(C(F)(F)F)ccc12`: in the assay on Ferriprotoporphyrin IX, the log K was 4.7. Moreover, the IA50 in assay [1] came to 5.4 equiv. Besides, in the assay with Plasmodium falciparum, the IC50 was 8.6 nM.

For the compound `CNc1ccnc2cc(OC)ccc12`, the log K in the assay with Ferriprotoporphyrin IX is 3.71. The compound further displayed an IA50 in assay [1] of 10.4 equiv.

Regarding `CNc1ccnc2ccccc12`, in the assay with Ferriprotoporphyrin IX, the log K worked out at 3.92. This compound displayed an IA50 in assay [1] of 14.9 equiv.

Take `COc1ccc2c(NCCN)ccnc2c1`: the log K in the assay on Ferriprotoporphyrin IX came out at 4.47. In assay [1], this compound showed an IA50 of 10.6 equiv.

In the case of `Cc1ccc2c(N)ccnc2c1`, in the assay on Ferriprotoporphyrin IX, the log K is 4.17. The compound also returned an IA50 in assay [1] of 10.8 equiv.

For `CCN(CC)CCNc1ccnc2ccccc12`, in the assay on Ferriprotoporphyrin IX, the log K was determined as 4.75. The same compound came in with an IA50 in assay [1] greater than 20 equiv.

For `Cc1ccc2c(NCCN)ccnc2c1`, the log K in the assay on Ferriprotoporphyrin IX is 4.35. Also, the IA50 in assay [1] was found to be 10.3 equiv. Besides, the IC50 in the assay with Plasmodium falciparum was 37 nM.

Turning to `CNc1ccnc2cc(C(N)=O)ccc12`, the log K with Ferriprotoporphyrin IX stood at 3.43. The compound further came in with an IA50 in assay [1] of 10.1 equiv.

With `CCN(CC)CCNc1ccnc2cc(C(F)(F)F)ccc12`, the log K with Ferriprotoporphyrin IX worked out at 4.67. This compound yielded an IA50 in assay [1] of 8 equiv.

As for `Nc1ccnc2ccccc12`, the log K in the assay on Ferriprotoporphyrin IX worked out at 3.83. The same compound showed an IA50 in assay [1] of 10 equiv.

As for `Nc1ccnc2cc([N+](=O)[O-])ccc12`, in the assay on Ferriprotoporphyrin IX, the log K stood at 4.57. For the same compound, in assay [1], the IA50 is 5.7 equiv.

On to `CCN(CC)CCNc1ccnc2cc(C)ccc12`, for which the log K with Ferriprotoporphyrin IX is 4.86. In assay [1], this compound had an IA50 of 17 equiv.

As for `CCN(CC)CCNc1ccnc2cc(I)ccc12`, the log K in the assay on Ferriprotoporphyrin IX was 5.02. In assay [1], this compound displayed an IA50 of 2.8 equiv.

As to `CNc1ccnc2cc(C#N)ccc12`, the log K with Ferriprotoporphyrin IX was found to be 4.42. The compound further had an IA50 in assay [1] of 4.5 equiv.

With `CNc1ccnc2cc(N)ccc12`, in the assay on Ferriprotoporphyrin IX, the log K stood at 4.04. Besides, the IA50 in assay [1] was greater than 20 equiv.

Regarding `NCCNc1ccnc2cc([N+](=O)[O-])ccc12`, the log K in the assay on Ferriprotoporphyrin IX worked out at 4.48. For the same compound, the IA50 in assay [1] is 5.3 equiv. The same compound registered an IC50 with Plasmodium falciparum of 747 nM.

`N#Cc1ccc2c(N)ccnc2c1`: in the assay with Ferriprotoporphyrin IX, the log K was found to be 4.32. The compound further displayed an IA50 in assay [1] of 6.1 equiv.

As for `CNc1ccnc2cc(C)ccc12`, the log K in the assay with Ferriprotoporphyrin IX stood at 4.01. The IA50 in assay [1] turned out to be 11.1 equiv.

Turning to `Nc1ccnc2cc(C(F)(F)F)ccc12`, the log K in the assay with Ferriprotoporphyrin IX was determined as 4.41. Moreover, the IA50 in assay [1] is 5.6 equiv.

Regarding `Nc1ccnc2cc(Cl)ccc12`, the log K with Ferriprotoporphyrin IX is 5.01. Also, in assay [1], the IA50 was determined as 5.8 equiv.

On to `CCN(CC)CCNc1ccnc2cc(F)ccc12`, for which, in the assay on Ferriprotoporphyrin IX, the log K was found to be 4.6. Besides, in assay [1], the IA50 was determined as 9.7 equiv.

In the case of `CCN(CC)CCNc1ccnc2cc(Br)ccc12`, the log K with Ferriprotoporphyrin IX came out at 4.99. The compound further showed an IA50 in assay [1] of 4.4 equiv.

Consider `CCN(CC)CCNc1ccnc2cc(Cl)ccc12`, for which the log K in the assay on Ferriprotoporphyrin IX is 5.81. In addition, the IA50 in assay [1] came out at 2.2 equiv.

With `CNc1ccnc2cc(Cl)ccc12`, the log K with Ferriprotoporphyrin IX came to 4.62. Besides, in assay [1], the IA50 amounted to 5.7 equiv.

As to `NCCNc1ccnc2cc(Cl)ccc12`, in the assay with Ferriprotoporphyrin IX, the log K stood at 5.1. Moreover, in assay [1], the IA50 was found to be 5.4 equiv. Also, the IC50 in the assay on Plasmodium falciparum was determined as 4.6 nM.

As to `CNc1ccnc2cc(C(F)(F)F)ccc12`, the log K in the assay with Ferriprotoporphyrin IX is 4.18. In addition, the IA50 in assay [1] turned out to be 5 equiv.

`CCN(CC)CCNc1ccnc2cc([N+](=O)[O-])ccc12`: the log K with Ferriprotoporphyrin IX was found to be 4.65. The IA50 in assay [1] turned out to be 3.1 equiv.

Turning to `CCN(CC)CCNc1ccnc2cc(OC)ccc12`, the log K in the assay with Ferriprotoporphyrin IX is 4.83. In assay [1], the IA50 was greater than 20 equiv.

`NCCNc1ccnc2ccccc12`: in the assay with Ferriprotoporphyrin IX, the log K is 4.38. For the same compound, the IA50 in assay [1] is 10.6 equiv. Also, it took 66 nM to reach half-maximal inhibition in the assay on Plasmodium falciparum (IC50).

Consider `COc1ccc2c(N)ccnc2c1`, for which the log K in the assay with Ferriprotoporphyrin IX amounted to 4.24. The IA50 in assay [1] turned out to be 15.6 equiv.

With `CNc1ccnc2cc([N+](=O)[O-])ccc12`, the log K in the assay on Ferriprotoporphyrin IX stood at 4.32. In assay [1], this compound gave an IA50 of 5.5 equiv.

As to `CCN(CC)CCNc1ccnc2cc(N)ccc12`, the log K in the assay on Ferriprotoporphyrin IX was determined as 4.35. Moreover, in assay [1], the IA50 is greater than 20 equiv.

As for `Nc1ccc2c(N)ccnc2c1`, the log K in the assay on Ferriprotoporphyrin IX was determined as 3.44. The compound further came in with an IA50 in assay [1] greater than 20 equiv.

As for `NC(=O)c1ccc2c(N)ccnc2c1`, in the assay on Ferriprotoporphyrin IX, the log K worked out at 3.76. For the same compound, the IA50 in assay [1] turned out to be 10.3 equiv.

In the case of `N#Cc1ccc2c(NCCN)ccnc2c1`, the log K in the assay on Ferriprotoporphyrin IX came to 4.47. Further, the IA50 in assay [1] came out at 6.3 equiv. In the assay on Plasmodium falciparum, this compound returned an IC50 of 20 nM.
